Data set [1] deals with Mus musculus. In words: Antiinflammatory activity BALB/c mouse assessed as inhibition of carbachol-induced bronchial reactivity at 10 mg/kg, po administered on day 0 and 7 and measured upto 21 days. In kind it is functional, organism-based. The conditions noted are these: time day <=21.
The test system of data set [2] is Mus musculus. Put plainly: Antiinflammatory activity against ovalbumin-induced airway hyperreactivity in BALB/c mouse assessed as reduction in LTB4 and isomers level in lung tissue at 10 mg/kg, po pretreated with compound for 60 mins prior to ovalbumin stimulation on day 0 and 7 and […] by UPLC-MS/MS analysis. In kind it is functional, organism-based. The gist of the method:
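Mice gavaged with 10 mg/kg 60 min before ovalbumin sensitization on days 0 and 7. Lung tissue taken on […] and LTB4 plus its isomers quantified as pg/mg lung tissue; n = 5 mice; two-tailed unpaired t-test of log data.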

Data set [3] in a line: Drug concentration in plasma of mouse at 10 mg/kg, po within 1 hr. It is filed as ADME, organism-based.
The test system of another data set is HepaRG. In words: Induction of CYP3A4 expression in human HepaRG cells at 0.1 to 10 uM incubated for 48 hrs by fluorescence based assay. In kind it is functional, cell-based. To be noted: dose 0.1-10 µM. The gist of the method:
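Differentiated HepaRG cells treated for 48 h; CYP3A4-expressing cells visualized by fluorescence imaging at 20× magnification; n = 3 independent experiments, with n = 9 for untreated cells.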

Data set [4] addresses T1, Polyunsaturated fatty acid lipoxygenase ALOX12 (Homo sapiens) (UniProt P18054).
T1 sequence (whole entry): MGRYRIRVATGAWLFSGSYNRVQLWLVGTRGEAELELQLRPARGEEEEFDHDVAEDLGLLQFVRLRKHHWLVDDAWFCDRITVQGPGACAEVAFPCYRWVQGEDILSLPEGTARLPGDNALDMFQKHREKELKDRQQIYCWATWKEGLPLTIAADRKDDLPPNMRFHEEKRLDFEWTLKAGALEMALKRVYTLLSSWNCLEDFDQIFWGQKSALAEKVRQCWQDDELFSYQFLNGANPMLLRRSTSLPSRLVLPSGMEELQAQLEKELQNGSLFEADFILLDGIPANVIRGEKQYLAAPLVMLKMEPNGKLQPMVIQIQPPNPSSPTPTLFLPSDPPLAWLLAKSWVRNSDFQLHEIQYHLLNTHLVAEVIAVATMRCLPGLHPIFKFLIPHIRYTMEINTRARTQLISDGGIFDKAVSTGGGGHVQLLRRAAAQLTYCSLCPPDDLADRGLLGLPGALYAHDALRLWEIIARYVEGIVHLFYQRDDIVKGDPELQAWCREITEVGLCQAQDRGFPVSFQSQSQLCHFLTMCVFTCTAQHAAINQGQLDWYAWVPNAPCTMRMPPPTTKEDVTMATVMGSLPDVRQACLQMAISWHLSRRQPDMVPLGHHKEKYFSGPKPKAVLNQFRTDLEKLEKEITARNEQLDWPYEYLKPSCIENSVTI
Put plainly: Inhibition of 12-LOX in human PMNL assessed as reduction in 12-LOX product formation at 10 uM treated with AA and A23187 by RP-HPLC method. It is filed as tissue-based.

Data set [5] deals with T2, Polyunsaturated fatty acid lipoxygenase ALOX15 (Homo sapiens) (UniProt P16050).
T2 sequence (whole entry): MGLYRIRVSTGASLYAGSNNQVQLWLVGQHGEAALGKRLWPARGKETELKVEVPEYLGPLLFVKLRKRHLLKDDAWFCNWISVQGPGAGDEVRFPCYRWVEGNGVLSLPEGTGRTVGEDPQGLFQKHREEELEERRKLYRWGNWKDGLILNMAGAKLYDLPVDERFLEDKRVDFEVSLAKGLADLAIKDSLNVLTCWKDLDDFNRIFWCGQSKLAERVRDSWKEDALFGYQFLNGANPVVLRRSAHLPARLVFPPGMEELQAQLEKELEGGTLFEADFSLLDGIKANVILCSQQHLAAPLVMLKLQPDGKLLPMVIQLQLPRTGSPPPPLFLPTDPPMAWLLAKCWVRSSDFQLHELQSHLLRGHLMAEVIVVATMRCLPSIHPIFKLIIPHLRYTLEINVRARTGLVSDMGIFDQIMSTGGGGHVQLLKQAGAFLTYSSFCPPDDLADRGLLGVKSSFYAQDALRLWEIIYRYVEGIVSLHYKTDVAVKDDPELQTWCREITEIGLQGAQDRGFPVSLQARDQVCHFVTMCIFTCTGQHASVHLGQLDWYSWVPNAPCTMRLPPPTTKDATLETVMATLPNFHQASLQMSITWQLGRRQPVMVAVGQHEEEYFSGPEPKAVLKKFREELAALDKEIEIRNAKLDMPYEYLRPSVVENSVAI
Put plainly: Inhibition of 15-LOX in human PMNL assessed as reduction in 15-LOX product formation at 10 uM treated with AA and A23187 by RP-HPLC method. In kind it is tissue-based.

For data set [6], the target named is T2, Polyunsaturated fatty acid lipoxygenase ALOX15 (Homo sapiens). Put plainly: Inhibition of 15-LOX in human PMNL assessed as reduction in 15-LOX product formation at 0.03 to 0.2 uM treated with AA and A23187 by RP-HPLC method. It is filed as tissue-based. The conditions noted are these: dose 0.03-0.2 µM.
The target of data set [7] is T3, Prostaglandin E synthase (Homo sapiens) (UniProt O14684).
T3 sequence (whole entry): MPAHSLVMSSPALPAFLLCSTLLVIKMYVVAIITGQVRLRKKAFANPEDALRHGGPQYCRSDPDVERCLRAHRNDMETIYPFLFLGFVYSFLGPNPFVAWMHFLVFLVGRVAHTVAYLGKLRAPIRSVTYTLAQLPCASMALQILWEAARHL
In words: Inhibition of mPEGS1 in pathogenic Escherichia coli-stimulated human macrophages M1 at 1 uM by UPLC-MS/MS analysis. The conditions noted are these: Macrophage. An outline of the steps: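 M1 macrophages obtained by GM-CSF differentiation for 6 days, then LPS/IFN-γ polarization for 48 h. Treated with compound at 1 μM and stimulated with pathogenic E. coli; lipid mediator network profiled by metabololipidomics against vehicle.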

Data set [8] concerns Keratinocyte. Put plainly: Cytotoxicity against human Keratinocytes assessed as reduction in cell viability at 10 to 100 uM after 24 hrs by MTT assay. It is filed as cell-based. The conditions noted are these: dose 10-100 µM.
The subject of data set [9] is Keratinocyte. In words: Antiinflammatory activity in cytokine cocktail-induced reconstructed human epidermis model assessed as reduction in IL-8 level at 5 to 25 uM after 4 days by ELISA. The conditions noted are these: dose 5-25 µM, time 4.0 day. In kind it is functional, cell-based. An outline of the steps:
(§1)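 Reconstructed human epidermis exposed to compound and stressed with a cytokine cocktail for 4 days. Readouts: IL-8 in growth medium, H&E morphology, transepidermal water loss, stratum corneum permeability to Lucifer yellow with DAPI nuclear stain, and surface pH. n = 2–3 independent experiments.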

For data set [10], the system named is Keratinocyte. In words: Antiinflammatory activity in cytokine cocktail-induced reconstructed human epidermis model assessed as improved skin barrier functions at 5 to 25 uM after 4 days. It is filed as functional, cell-based. The conditions noted are these: dose 5-25 µM, time 4.0 day. The gist of the method: as §1
A short description of data set [11]: Drug concentration in peritoneal exudate of CD-1 mouse at 30 mg/kg, po after 30 mins. It is filed as ADME, organism-based, Peritoneal fluid. To be noted: read-out: Ct. The gist of the method:
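Oral dosing at 30 mg/kg in zymosan peritonitis; mice killed 30 min after zymosan injection. Compound concentrations measured in plasma and in peritoneal exudate.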

Data set [12] relates to Mus musculus. In words: Antiinflammatory activity in zymosan-induced CD-1 mouse peritonitis model assessed as reduction in LTC4 level at 3 mg/kg, po preincubated with compound for 60 mins followed by zymosan addition and measured after 30 mins by ELISA. The conditions noted are these: time 90.0 min. It is filed as functional, organism-based. An outline of the steps: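 Oral dosing at 3 mg/kg in zymosan-induced peritonitis; mice killed 30 min after zymosan; LTC4 in peritoneal exudate measured by ELISA; two-tailed unpaired t-test of log data.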
For orientation: An ELISA detects its analyte on a solid surface through an enzyme-linked reagent.

Molecules are shown by their SMILES. Active and inactive are the calls of the source. The rule behind the calls is not given here.

Our source for the Activity, concentration and inhibition values is ChEMBL document CHEMBL4834471 (J Med Chem, 2021).

Take `C/C(=C\CC/C(C)=C/CC[C@]1(C)CCc2c(C)c(O)c(C)c(C)c2O1)CCC=C(CO)CO`: the outcome in the data set with Mus musculus [1], with Mus musculus [2], in the data set with Keratinocyte [9], with Keratinocyte [10] and in the data set on Mus musculus [12] was Active. The compound further yielded a concentration at 1 h in data set [3] of 30 nM. For the same compound, the outcome in the data set on HepaRG was inactive. The inhibition result in [4], in [5], in data set [6] and in data set [7] was “inactive” throughout. The Activity result in the data set with Keratinocyte [8] was “Non-Toxic”. Moreover, in data set [11], the concentration at 0.5 h came out at 0.5 nM.
